High-throughput results as filed in PubChem.
ATG4B inh – blocks human ATG4B protease cleavage of LC3 substrate; Q9Y4P1; 340,000 tested, 0.51% active; inhibition, % at 8.33 µM; ATG4B cleavage of LC3-PLA2, NBD-HPC fluorescence, 1 h; in the data active = inhibition above about 40%
AI-2 QS modul – modulates the Vibrio harveyi AI-2 quorum sensing system | activity change, % at 7.5 µM | AID 2094 | 300,000 tested, 0.4% active | Vibrio harveyi JMH597 AI-2 luminescence/OD600 ratio, 9 h; hits give low values; strain lacks LuxN and CqsS sensors; 0 = neutral-control median; in the data active = activity change below about -75%, passing the limit was not always enough; inconclusive = no clear call, values can overlap the other calls;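 also: luminescence divided by OD600 gain over 9 h not by final OD600 alone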
HKDC1 inh – HKDC1 (human) hexokinase inhibition; 340,000 tested, 0.16% active; inhibition, % at 20 µM; Q2TB90; AID 493160; recombinant HKDC1, G6PDH/diaphorase resazurin coupled fluorescence;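 active = inhibition above about 35% when tested at 20 µM, limit read from the data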;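 also: plate controls were DMSO wells with enzyme for no effect and DMSO wells lacking enzyme for full effect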
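Test system: Recombinant HKDC1 (HK5) hexokinase enzyme, produced in-house | Input: HKDC1 at 5 µg/mL | Buffer or medium: Tris pH 8.0 buffer with MgCl2, Tween-20, BSA, BME | Schedule: 90 min reaction incubation at room temperature, dark | Technique: Resazurin-to-resorufin fluorescence via G6PDH and diaphorase coupling, 525/613 nm | Controls: DMSO wells with and without enzyme mix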
HDAC3 inhib – human HDAC3 inhibition | O15379 | recombinant HDAC3, fluorogenic peptide/trypsin coupled, fluorescence | inhibition, % at 8.3 µM | 320,000 tested, 0.15% active | AID 2718; in the data active = inhibition above about 26%, passing the limit was not always enough; inconclusive = no clear call, values can overlap the other calls
Target sequence (O15379 whole entry, looked up): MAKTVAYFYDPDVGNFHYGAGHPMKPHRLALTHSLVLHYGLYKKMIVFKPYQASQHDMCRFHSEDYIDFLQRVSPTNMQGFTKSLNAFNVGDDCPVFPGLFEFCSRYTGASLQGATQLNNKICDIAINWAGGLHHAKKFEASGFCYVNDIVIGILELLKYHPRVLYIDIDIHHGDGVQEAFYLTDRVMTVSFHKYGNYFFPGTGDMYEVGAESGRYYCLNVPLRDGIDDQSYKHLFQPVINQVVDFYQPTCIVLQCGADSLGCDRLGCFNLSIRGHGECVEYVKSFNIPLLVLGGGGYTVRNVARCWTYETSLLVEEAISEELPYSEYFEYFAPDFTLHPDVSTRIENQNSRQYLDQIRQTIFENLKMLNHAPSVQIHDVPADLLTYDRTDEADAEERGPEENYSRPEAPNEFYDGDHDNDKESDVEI
A1 inh – inhibitors of the anti-apoptotic protein A1, read as caspase activation | caspase activation, % (no concentration beside the values) | MEF A1-2A-BIM cells, Caspase-Glo 3/7 luminescence, 3 h; percent of clofoctol response, vehicle zero | AID 2462 | 330,000 tested, 0.066% active;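 active = over half of replicate activation scores above 10%, or exactly half above 10 with the replicate mean above 10; inconclusive = replicate mean below 10 yet half the replicates above 10; inactive = over half of replicates below 10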
LANA-H2B inh – blocks KSHV LANA binding to histone H2A/H2B | Q9QR71 | cell-free LANA-H2A/H2B peptide, fluorescence polarization | inhibition, % (concentration not given with the values) | 320,000 tested, 0.6% active | AID 2629; in the data active = inhibition mostly above about 10%, no sharp cut-off; inactive = mostly below about 6.7%
ATG4B conf – confirmation of human ATG4B inhibitors. inhibition, % at 8.33 µM. shares compounds with ATG4B inh. ATG4B protease fluorescent substrate cleavage assay. 320 tested, 92% active; in the data active = inhibition above about 39%
PLA2 ctr – PLA2 (human) inhibition in ATG4B counter-screen | shares compounds with ATG4B inh | purified PLA2, NBD-C6-HPC fluorescence, 45 min | inhibition, % at 8.33 µM | 1,600 tested, 66% active | AID 588402; in the data active = inhibition above about 50%
Numbers without * were called inactive; ? = inconclusive; . = no result given. Rows were chosen to be rich in hits. Some 1.8% of all compounds tested hit in one or more screens of this group.

SMILES | ATG4B inh | AI-2 QS modul | HKDC1 inh | HDAC3 inhib | A1 inh | LANA-H2B inh | PLA2 ctr | others
COc1ccc(NS(=O)(=O)c2ccc3c(c2)[C@H]2C=CC[C@H]2[C@@H](c2ccc(C(=O)O)cc2)N3)cc1 | 78* | 4 | 23 | -3 | 0 | -5 | 48 | ATG4B conf=31
Cn1c(COc2ccccc2)nnc1SCC(=O)NC1CCCC1 | -6 | 12 | 2 | 9 | 0 | 3 | .
O=C(C=Cc1ccco1)c1ccc2ccccc2c1 | 7 | . | 14 | . | . | . | .
O=C(O)/C=C/C(=O)Nc1ccc(C2(c3ccc(NC(=O)/C=C/C(=O)O)cc3)c3ccccc3-c3ccccc32)cc1 | 55* | 13 | 6 | 7 | 0 | 6 | 65*
COc1ccc(S(=O)(=O)NCC2(N3CCOCC3)CCCCC2)cc1OC | -4 | . | 2 | . | . | . | .
Cc1nc(NC(C)c2ccccc2)c2c3c(sc2n1)CCC3 (stereo not given) | 46* | 26 | -3 | 8 | 0 | 3 | 36
CCc1cccc(C)c1NC(=O)c1ccc2nc(N3CCOCC3)sc2c1 | 4 | 18 | -7 | -2 | 0 | 4 | .
CCC(C)n1c(SCC(=O)/C(C#N)=C(\C)N)nc2ccccc2c1=O (stereo not given) | 9 | 12 | -2 | 0 | -1 | -1 | .
CC(=NNc1nc2ccccc2s1)c1ccncn1 | -3 | . | -5 | . | . | . | .
O=C(Nc1nc(-c2ccccc2)cs1)c1cccc([N+](=O)[O-])c1C(=O)O | 55* | -3 | -3 | 8 | 0 | -8 | 65*
COc1cccc(CN2CC(C(=O)N3CCN(C(C)C)CC3)CCC2=O)c1 (stereo not given) | 4 | 12 | -6 | -6 | 0 | -6 | .
Cc1ccc2[nH]c3c(NCc4ccccc4)ncnc3c2c1 | 50* | 20 | 7 | -17 | 1 | 3 | 60*
O=c1[nH]c(Cc2ccccn2)nc2scc(-c3ccccc3Cl)c12 | 15 | 38 | -2 | ? | -1 | -12 | .
CC1CN(C(=O)CSc2nnc(C3CCCCC3)n2N)CC(C)O1 (stereo not given) | -2 | . | 2 | 0 | 0 | -4 | .
Cc1c(C(=O)O)cccc1-c1ccc(/C=N/Nc2ccc(Br)cc2)o1 | 48* | 5 | -4 | -2 | -1 | 3 | 25
COc1ccc(C(=O)/C=C/c2ccc(OCc3ccccc3)cc2)cc1CSCC(=O)O | 49* | 23 | 15 | 7 | -2 | 9 | 69*
Clc1ccc(CSc2nnc(-c3ccccn3)n2Cc2ccco2)c(Cl)c1 | 41* | 3 | -2 | 9 | 0 | -4 | 55*
CCOc1ccc(-n2c(SCc3ccc(C(=O)OC)o3)nc3c(c2=O)SCC3)cc1 | 60* | . | 2 | 3 | 0 | -3 | 77*
CC(=O)c1ccc(NC(=O)C2CCCN(S(=O)(=O)c3c(C)[nH]c(=O)[nH]c3=O)C2)cc1 (stereo not given) | 11 | 15 | 11 | 1 | 0 | -2 | .
COc1ccc(C(CNC(=O)c2cccc(S(=O)(=O)N3CCOCC3)c2)N2CCOCC2)cc1 (stereo not given) | -2 | . | -4 | -2 | 1 | 6 | .
O=C(NCCc1ccc(C(F)(F)F)cc1)C1CC(=O)N(Cc2ccccc2)C1 (stereo not given) | -5 | . | -6 | -1 | 0 | 9 | .
NC(=O)c1ccc(C(F)(F)F)n(Cc2c(Cl)cccc2Cl)c1=O | 47* | 11 | 19 | -2 | 2 | 2 | 50
O=c1cc(-c2ccc(O)c(-c3c(O)cc(O)c4c(=O)cc(-c5ccc(O)cc5)oc34)c2)oc2cc(O)cc(O)c12 | 82* | 9 | -5 | 2 | 0 | 2 | 76*
CN(C)c1cc[n+](CC(=O)Nc2cccc([N+](=O)[O-])c2)cc1 | 1 | -44 | -5 | -4 | 0 | 1 | .
CCCc1nc(SCC(=O)N2c3ccccc3CC2C)c2c(C)c(C)sc2n1 (stereo not given) | 69* | -18 | -1 | -4 | 0 | -6 | 81*
NC(=O)c1ccc(NCCc2ccccc2)c([N+](=O)[O-])c1 | 49* | 26 | -6 | 6 | -1 | 0 | 66*
